The record followed here is ChEMBL document CHEMBL1157731, “Novel KCNQ2/Q3 agonists as potential therapeutics for epilepsy and neuropathic pain” (J Med Chem, 2010).

By pEC50 is commonly meant the negative decadic logarithm of the EC50, by convention in mol/L. A higher pEC50 goes with a small EC50.

pEC50: −log10 of the molar value.

Test [1] is described as follows: Displacement of radioligand from GABAB receptor at 10 uM.
Test [2] addresses 5-hydroxytryptamine receptor 1B (Homo sapiens) (UniProt P28222). Kind of test: Displacement of radioligand from 5HT1B receptor at 10 uM by displacement assay.
The target in test [3] is Voltage-gated potassium channel, KQT; KCNQ2(Kv7.2)/KCNQ3(Kv7.3) (Homo sapiens, UniProt O43525+O43526). Kind of test: Activation of KCNQ2/KCNQ3 expressed in CHO cells by isotopic efflux assay. It counts as cell-based. An outline of the steps: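 86Rb+ flux in K+-channel-expressing cells loaded by culture in 86RbCl, then washed in EBSS. Preincubated with drug (0.01-30 μM in EBSS), then efflux stimulated by submaximal KCl (generally 7-20 mM) with drug still present. Supernatant and SDS lysate counted by Cherenkov. Percent efflux normalized to high-KCl (generally 30-135 mM) maximum. EC50 from eight-point half-log curves; mean of 2-4 determinations ± SEM.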

Test [4] concerns Rattus norvegicus. Kind of test: Anticonvulsant activity in po dosed Sprague-Dawley rat assessed as inhibition of pentylenetetrazole-induced seizure treated 30 mins before PTZ challenge. The class given is functional, organism-based. Summed up: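 Male Sprague-Dawley rats received compound po in 0.5% methylcellulose (1 mL/kg) 30 min before PTZ 85 mg/kg sc. Latency to tonic-clonic seizure timed from PTZ injection. No seizure within 15 min scored as protected (latency 15 min). EC50 derived from latency scores.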

In test [5] the test system is Mus musculus. In words: Anticonvulsant activity against maximal electroshock-induced seizures in po dosed CD1 mouse model treated 30 mins before electroshock application. It counts as functional, organism-based. An outline of the steps: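 Male CD-1 mice dosed po (10 mL/kg in 5% DMSO/95% of 0.5% HPMC/1% Tween 80) 30 min before corneal electroshock at 50 mA for 0.2 s, with 1% proparacaine in each eye. Latency to hindlimb extension recorded to 0.1 s. No extension within 6 s scored as protected (latency 6 s). Reported as protected/tested (8 per group), or EC50 derived from latency scores.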
(In the maximal electroshock model the usual endpoint is tonic extension of the hind limbs.)

Test [6] addresses T1, Alpha-2A adrenergic receptor (Homo sapiens) (UniProt P08913).
T1 sequence (whole entry): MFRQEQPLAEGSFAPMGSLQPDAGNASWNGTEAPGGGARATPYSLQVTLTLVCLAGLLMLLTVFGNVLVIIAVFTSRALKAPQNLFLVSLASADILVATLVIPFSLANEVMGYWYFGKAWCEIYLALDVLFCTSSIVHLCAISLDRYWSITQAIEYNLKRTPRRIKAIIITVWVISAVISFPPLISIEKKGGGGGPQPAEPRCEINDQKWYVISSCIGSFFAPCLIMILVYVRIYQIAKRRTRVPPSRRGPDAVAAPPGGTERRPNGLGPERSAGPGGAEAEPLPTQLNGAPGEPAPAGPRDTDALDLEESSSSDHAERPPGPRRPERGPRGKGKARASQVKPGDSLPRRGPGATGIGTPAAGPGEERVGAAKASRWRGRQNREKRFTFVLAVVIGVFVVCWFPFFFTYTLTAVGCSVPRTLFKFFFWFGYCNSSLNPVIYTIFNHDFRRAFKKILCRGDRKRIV
Kind of test: Displacement of radioligand from alpha 2 adrenergic receptor at 10 uM.

Test [7] has as its target Sodium-dependent noradrenaline transporter (Homo sapiens) (UniProt P23975). In words: Binding affinity to NET at 10 uM by displacement assay.
For test [8], the target named is D(2) dopamine receptor (Homo sapiens) (UniProt P14416). In words: Displacement of radioligand from dopamine D2 receptor at 10 uM.
The species named for test [9] is Rattus norvegicus. Kind of test: Displacement of [125I]peptide YY from neuropeptide Y receptor in rat cerebral cortex at 10 uM. The class given is tissue-based. On the technique in general: Displacement assays read how much labelled ligand stays bound in the presence of the test substance.
Test [10] concerns the target T2, 5-hydroxytryptamine receptor 1A (Homo sapiens) (UniProt P08908).
T2 sequence (whole entry): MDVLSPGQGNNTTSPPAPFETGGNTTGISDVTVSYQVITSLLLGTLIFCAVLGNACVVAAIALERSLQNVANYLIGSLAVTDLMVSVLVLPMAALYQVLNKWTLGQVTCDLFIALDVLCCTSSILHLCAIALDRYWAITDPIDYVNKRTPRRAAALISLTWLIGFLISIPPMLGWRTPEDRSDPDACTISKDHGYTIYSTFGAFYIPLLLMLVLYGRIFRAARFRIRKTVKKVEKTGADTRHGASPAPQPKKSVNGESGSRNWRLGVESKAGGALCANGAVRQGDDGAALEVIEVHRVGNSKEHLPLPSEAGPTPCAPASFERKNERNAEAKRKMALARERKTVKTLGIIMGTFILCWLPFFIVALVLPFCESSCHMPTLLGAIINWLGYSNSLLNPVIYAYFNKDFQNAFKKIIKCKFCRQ
Kind of test: Displacement of radioligand from 5HT1A receptor at 10 uM by displacement assay.

In test [11] the target is Sodium-dependent serotonin transporter (Homo sapiens) (UniProt P31645). In words: Binding affinity to SERT at 10 uM by displacement assay.
The species entered for test [12] is Rattus norvegicus. In words: Displacement of [3H]DTG from sigma opioid receptor in rat cerebral cortex. It counts as tissue-based.
For test [13], the target named is T3, Glucocorticoid receptor (Homo sapiens) (UniProt P04150).
T3 sequence (whole entry): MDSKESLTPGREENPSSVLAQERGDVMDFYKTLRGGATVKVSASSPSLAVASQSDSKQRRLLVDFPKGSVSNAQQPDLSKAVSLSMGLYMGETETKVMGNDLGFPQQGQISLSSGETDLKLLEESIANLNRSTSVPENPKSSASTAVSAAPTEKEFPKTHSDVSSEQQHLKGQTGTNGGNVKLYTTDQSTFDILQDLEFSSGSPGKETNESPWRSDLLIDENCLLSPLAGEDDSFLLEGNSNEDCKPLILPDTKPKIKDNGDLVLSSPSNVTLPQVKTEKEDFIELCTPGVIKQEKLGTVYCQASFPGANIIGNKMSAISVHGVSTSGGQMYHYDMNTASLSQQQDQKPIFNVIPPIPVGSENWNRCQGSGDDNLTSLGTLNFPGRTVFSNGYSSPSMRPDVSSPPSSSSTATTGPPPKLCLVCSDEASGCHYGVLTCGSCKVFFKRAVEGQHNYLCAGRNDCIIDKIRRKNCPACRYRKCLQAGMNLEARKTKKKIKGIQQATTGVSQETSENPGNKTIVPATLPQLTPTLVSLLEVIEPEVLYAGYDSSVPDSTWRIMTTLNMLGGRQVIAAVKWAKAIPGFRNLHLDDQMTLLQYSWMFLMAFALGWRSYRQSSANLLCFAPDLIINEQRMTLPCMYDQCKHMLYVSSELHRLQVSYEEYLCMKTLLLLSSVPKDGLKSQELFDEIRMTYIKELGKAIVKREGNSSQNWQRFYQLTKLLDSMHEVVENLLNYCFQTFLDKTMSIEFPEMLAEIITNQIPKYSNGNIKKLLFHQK
Kind of test: Binding affinity to glucocorticoid receptor at 10 uM by displacement assay.

Sodium-dependent noradrenaline transporter (Homo sapiens), sequence (P23975 whole entry): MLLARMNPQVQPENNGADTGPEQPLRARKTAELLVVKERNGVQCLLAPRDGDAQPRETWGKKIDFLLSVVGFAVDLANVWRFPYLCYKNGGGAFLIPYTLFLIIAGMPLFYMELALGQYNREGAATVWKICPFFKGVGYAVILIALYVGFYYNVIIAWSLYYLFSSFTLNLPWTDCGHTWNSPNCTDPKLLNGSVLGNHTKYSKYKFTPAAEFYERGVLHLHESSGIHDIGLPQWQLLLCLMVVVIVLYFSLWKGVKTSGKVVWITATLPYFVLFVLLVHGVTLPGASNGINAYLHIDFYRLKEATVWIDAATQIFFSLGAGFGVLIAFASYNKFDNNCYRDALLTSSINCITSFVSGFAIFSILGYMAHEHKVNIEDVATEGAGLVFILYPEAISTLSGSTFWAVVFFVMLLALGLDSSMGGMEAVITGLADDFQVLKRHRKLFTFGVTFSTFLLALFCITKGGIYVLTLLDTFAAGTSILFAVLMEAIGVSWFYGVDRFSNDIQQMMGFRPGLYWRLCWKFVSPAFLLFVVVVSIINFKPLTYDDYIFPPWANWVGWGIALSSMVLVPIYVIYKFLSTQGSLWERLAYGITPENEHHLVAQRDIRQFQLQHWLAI
Sodium-dependent serotonin transporter (Homo sapiens), sequence (P31645 whole entry, looked up): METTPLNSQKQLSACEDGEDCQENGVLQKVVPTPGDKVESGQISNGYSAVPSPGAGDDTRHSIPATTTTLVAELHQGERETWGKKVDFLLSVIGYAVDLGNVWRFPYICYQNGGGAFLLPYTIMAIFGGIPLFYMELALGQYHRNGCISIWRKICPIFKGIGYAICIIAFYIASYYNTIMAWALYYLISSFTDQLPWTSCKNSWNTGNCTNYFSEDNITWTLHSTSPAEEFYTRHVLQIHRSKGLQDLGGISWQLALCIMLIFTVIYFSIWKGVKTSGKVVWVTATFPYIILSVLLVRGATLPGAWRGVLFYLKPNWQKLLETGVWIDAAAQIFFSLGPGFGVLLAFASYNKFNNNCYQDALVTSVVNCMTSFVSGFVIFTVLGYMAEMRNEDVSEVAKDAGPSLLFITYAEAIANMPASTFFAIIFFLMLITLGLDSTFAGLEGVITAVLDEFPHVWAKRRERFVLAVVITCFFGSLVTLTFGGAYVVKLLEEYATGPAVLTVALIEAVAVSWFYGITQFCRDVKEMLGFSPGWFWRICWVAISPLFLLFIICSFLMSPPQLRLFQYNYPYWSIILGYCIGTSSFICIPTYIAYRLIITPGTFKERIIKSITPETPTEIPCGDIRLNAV
Voltage-gated potassium channel, KQT; KCNQ2(Kv7.2)/KCNQ3(Kv7.3), sequence (O43526 whole entry): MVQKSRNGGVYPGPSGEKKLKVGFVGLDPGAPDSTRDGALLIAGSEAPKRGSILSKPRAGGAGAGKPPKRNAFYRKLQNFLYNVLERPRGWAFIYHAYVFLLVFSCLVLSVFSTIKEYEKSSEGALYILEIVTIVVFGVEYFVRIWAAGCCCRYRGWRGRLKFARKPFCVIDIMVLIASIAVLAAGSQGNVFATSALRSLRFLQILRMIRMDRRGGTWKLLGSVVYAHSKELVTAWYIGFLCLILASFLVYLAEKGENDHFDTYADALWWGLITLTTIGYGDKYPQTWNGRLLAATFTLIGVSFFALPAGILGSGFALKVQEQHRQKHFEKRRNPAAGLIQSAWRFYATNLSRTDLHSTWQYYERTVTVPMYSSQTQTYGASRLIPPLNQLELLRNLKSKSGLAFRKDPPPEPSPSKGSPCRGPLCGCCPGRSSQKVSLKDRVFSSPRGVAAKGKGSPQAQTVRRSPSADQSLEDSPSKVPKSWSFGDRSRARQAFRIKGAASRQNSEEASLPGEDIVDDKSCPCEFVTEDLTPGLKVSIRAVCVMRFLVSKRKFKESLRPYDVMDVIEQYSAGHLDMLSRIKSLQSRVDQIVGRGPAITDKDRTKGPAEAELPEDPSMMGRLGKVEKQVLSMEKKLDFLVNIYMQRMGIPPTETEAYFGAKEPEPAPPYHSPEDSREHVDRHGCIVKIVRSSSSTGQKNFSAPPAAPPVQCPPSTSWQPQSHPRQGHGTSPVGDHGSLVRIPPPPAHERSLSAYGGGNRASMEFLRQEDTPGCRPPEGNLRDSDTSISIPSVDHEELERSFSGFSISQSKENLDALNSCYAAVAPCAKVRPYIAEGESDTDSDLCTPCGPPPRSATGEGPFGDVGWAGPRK
Voltage-gated potassium channel, KQT; KCNQ2(Kv7.2)/KCNQ3(Kv7.3), sequence (O43525 whole entry): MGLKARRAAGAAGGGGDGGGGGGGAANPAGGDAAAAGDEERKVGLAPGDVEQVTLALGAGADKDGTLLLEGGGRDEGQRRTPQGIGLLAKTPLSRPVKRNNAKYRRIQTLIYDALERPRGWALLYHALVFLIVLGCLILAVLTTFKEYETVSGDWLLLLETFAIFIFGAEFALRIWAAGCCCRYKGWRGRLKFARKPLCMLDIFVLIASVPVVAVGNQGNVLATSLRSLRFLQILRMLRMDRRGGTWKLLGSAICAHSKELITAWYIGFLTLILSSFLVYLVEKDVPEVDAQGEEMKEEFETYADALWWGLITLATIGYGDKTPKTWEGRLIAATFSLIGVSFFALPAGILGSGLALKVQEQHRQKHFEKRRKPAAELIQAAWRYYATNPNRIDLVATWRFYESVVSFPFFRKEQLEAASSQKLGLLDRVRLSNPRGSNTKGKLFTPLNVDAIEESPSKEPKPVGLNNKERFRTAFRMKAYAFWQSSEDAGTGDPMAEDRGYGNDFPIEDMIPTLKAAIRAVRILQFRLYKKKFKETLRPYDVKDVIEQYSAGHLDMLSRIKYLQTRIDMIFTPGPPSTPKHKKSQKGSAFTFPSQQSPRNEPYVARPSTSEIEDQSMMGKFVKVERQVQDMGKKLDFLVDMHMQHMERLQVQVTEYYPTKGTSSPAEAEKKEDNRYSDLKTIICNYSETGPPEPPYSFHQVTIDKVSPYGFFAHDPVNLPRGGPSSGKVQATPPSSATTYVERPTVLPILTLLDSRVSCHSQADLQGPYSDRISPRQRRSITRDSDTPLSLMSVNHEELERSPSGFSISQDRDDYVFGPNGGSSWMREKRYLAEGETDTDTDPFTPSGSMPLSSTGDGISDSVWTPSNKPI
D(2) dopamine receptor (Homo sapiens), sequence (P14416 whole entry): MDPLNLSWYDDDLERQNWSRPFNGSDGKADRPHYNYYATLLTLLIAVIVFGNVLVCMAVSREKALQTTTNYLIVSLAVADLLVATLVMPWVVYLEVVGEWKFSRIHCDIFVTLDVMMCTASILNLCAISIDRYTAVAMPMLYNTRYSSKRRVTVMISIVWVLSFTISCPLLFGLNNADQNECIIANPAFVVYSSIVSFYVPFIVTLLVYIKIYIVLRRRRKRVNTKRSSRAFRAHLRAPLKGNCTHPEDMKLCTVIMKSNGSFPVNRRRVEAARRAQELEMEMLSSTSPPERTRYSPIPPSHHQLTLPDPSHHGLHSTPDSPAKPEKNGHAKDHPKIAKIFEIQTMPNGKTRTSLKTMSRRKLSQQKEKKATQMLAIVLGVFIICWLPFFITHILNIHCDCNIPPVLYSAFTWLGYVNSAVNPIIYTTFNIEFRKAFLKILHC
5-hydroxytryptamine receptor 1B (Homo sapiens), sequence (P28222 whole entry): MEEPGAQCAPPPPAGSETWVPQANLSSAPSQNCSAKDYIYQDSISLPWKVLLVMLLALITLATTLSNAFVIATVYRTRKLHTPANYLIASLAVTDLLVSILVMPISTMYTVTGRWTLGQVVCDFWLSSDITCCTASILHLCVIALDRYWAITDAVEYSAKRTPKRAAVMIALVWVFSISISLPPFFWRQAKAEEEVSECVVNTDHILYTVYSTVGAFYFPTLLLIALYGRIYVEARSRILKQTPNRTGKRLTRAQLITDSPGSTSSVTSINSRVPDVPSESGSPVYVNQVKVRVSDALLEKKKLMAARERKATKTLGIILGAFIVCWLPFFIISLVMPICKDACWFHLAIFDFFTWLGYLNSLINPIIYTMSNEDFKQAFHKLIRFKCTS

For `CC(C)OC(=O)N/N=c1\sc2cc(OC(F)(F)F)ccc2n1C`, the Activity in test [1] is 0%; in [2], 0%; in test [6], 0%; in [7], 43%; in test [8] it was 0%; in [9], 0%. Further, the Activity in test [10] was 18%; in test [11], 16%; in [12], 19%; in [13] it was 0%. This compound showed a negative-log EC50 (pEC50) in [3] of 7.02. For the same compound, the EC50 in test [4] came out at 2.6 mg/kg; in test [5] it was 8.8 mg/kg.

Regarding `Cn1/c(=N/NC(=O)CC2CCCC2)sc2cc(OC(F)(F)F)ccc21`, the Activity in test [1] worked out at 12%; in test [2], 0%; in test [6], 0%; in test [7], 34%; in test [8], 0%; in [9], 33%. In addition, the Activity in test [10] is 0%; in test [11] it was 50%; in test [12], 0%; in test [13], 14%. This compound had a pEC50 in test [3] of 7.36. Also, the EC50 in [4] is 7.5 mg/kg; in test [5], less than 10 mg/kg.

As for `Cn1/c(=N/NC(=O)CC(C)(C)C)sc2cc(OC(F)(F)F)ccc21`, the Activity in test [1] was determined as 16%; in test [2], 0%; in test [6] it was 0%; in test [7] it was 14%; in test [8], 0%; in [9] it was 0%. For the same compound, the Activity worked out at 0% in test [10], 20% in test [11], 0% in test [12] and 0% in [13]. This compound also had a pEC50 in test [3] of 7.31. In addition, the results for the EC50 in test [4] and in test [5] were 3.8 mg/kg and 4.4 mg/kg, respectively.
